Calls of active or inactive are those of the source. The rule behind the calls is not given here.
Experiments:
[1] = target: T1, Bile acid receptor (Homo sapiens) (UniProt Q96RI1); experiment: Agonist activity at GAL4-fused human FXR LBD expressed in human HepG2 cells up to 2 uM after 20 hrs by luciferase reporter gene assay; type: cell-based
T1 sequence (whole entry): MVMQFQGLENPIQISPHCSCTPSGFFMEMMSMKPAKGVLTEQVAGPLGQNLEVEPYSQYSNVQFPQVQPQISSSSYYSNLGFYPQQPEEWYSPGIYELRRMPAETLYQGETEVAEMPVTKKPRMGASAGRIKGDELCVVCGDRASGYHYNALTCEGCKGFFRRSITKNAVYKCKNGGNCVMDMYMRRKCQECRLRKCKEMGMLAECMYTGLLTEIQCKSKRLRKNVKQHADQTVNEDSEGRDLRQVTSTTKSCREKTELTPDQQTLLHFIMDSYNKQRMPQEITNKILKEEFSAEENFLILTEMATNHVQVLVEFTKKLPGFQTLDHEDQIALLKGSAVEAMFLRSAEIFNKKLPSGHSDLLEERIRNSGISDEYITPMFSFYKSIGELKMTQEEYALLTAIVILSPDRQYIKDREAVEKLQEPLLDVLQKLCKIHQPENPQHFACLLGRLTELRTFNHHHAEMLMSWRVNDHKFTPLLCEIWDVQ
Outline: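 HepG2 in MEM/10% FBS, calcium-phosphate co-transfection 24 h after seeding with GAL4-FXR-LBD (30 ng), pGAL5TKpGL3 luciferase reporter (100 ng) and pCMVβgal (250 ng); 4 h later, 20 h ligand exposure in triplicate. Luciferase normalized to β-galactosidase (ONPG); efficacy as % of maximal fold induction of chenodeoxycholic acid reference; tested up to 2 μM.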

[2] = test system: HepG2; experiment: Cytotoxicity against human HepG2 cells at >2 uM; type: cell-based
[3] = target: T2, Peroxisome proliferator-activated receptor alpha (Homo sapiens, UniProt Q07869); experiment: Transactivation of GAL4-fused human PPARalpa LBD expressed in human HepG2 cells after 20 hrs by luciferase reporter gene assay; type: cell-based
T2 sequence (Q07869 whole entry): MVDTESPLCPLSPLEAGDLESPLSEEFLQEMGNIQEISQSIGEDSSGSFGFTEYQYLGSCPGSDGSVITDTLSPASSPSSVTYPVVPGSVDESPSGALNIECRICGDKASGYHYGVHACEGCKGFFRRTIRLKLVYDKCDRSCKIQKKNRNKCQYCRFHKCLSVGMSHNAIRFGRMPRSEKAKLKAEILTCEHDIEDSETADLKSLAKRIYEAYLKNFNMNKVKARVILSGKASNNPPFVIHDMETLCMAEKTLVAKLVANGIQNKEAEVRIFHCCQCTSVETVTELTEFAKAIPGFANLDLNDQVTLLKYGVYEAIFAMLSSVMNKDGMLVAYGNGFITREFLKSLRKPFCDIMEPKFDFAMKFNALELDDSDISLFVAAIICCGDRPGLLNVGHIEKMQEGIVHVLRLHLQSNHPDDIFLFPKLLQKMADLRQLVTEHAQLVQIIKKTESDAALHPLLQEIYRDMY

[4] = target: T3, Peroxisome proliferator-activated receptor gamma (Homo sapiens, UniProt P37231); experiment: Transactivation of GAL4-fused human PPARgamma LBD expressed in human HepG2 cells after 20 hrs by luciferase reporter gene assay; type: cell-based
T3 sequence (P37231 whole entry): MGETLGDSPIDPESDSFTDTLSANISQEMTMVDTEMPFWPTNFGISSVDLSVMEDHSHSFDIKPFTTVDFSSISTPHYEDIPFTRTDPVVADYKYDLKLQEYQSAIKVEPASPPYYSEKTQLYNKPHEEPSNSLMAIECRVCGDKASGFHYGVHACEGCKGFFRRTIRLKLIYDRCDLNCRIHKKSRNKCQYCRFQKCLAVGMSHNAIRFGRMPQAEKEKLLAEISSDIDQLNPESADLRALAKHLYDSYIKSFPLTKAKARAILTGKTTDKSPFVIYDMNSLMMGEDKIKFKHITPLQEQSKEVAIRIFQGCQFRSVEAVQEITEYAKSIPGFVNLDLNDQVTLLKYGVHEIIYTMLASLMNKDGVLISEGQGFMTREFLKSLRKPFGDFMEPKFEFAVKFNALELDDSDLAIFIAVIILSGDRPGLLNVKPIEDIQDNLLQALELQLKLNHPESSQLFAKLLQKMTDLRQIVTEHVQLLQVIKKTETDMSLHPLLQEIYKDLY

[5] = target: T4, Peroxisome proliferator-activated receptor alpha (Homo sapiens) (UniProt Q07869); experiment: Agonist activity at PPARalpha in human HepG2 cells assessed as increase in CAC mRNA level at 1 uM after 24 hrs by RT-PCR method; type: cell-based
T4 sequence (whole entry): T2 sequence (Q07869 whole entry)
Outline: (§1)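 Serum-free HepG2 exposed 24 h to 1 μM test agent (Wy-14,643 reference at 50 μM). RNA extracted from 1x10⁶ cells; TaqMan real-time RT-PCR for CAC, CPT1 or PPARα, normalized to β-actin. Mean ± SD of three independent duplicate experiments; one-way ANOVA with Bonferroni test.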

[6] = target: T4, Peroxisome proliferator-activated receptor alpha (Homo sapiens); experiment: Agonist activity at PPARalpha assessed as induction of positive regulatory loop based receptor transcriptional activation by measuring upregulation of PPARalpha mRNA level in human HepG2 cells at 1 uM after 24 hrs by RT-PCR method; type: cell-based; outline: as §1
[7] = target: T4, Peroxisome proliferator-activated receptor alpha (Homo sapiens); experiment: Agonist activity at PPARalpha in human HepG2 cells assessed as increase in CAC protein expression level at 1 uM after 48 hrs by Western blot method; type: cell-based
Outline: (§2)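 HepG2 serum-depleted 24 h, then treated 48 h with 1 μM compound (Wy-14,643 at 50 μM as reference). Nitrocellulose immunoblots probed for CAC, CPT1 or PPARα with β-actin loading control, chemiluminescent detection; band densitometry expressed as fold change versus untreated cells; three independent experiments.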

[8] = target: T4, Peroxisome proliferator-activated receptor alpha (Homo sapiens); experiment: Agonist activity at PPARalpha assessed as induction of positive regulatory loop based receptor transcriptional activation by measuring upregulation of PPARalpha protein expression level in human HepG2 cells at 1 uM after 48 hrs by Western blot method; type: cell-based; outline: as §2
[9] = test system: HEK-293T; experiment: Effect on p21waf1/cip1 protein expression in HEK293T cells at 10 uM after 48 hrs by Western blot method; type: cell-based; conditions: human
Outline: (§3)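 HT-29 or HEK293T cells in DMEM/10% FBS treated 48 h with 10 μM compound (DMSO vehicle, final below 0.1%). RIPA lysates (with protease inhibitors), 80 μg protein per lane immunoblotted for p21waf1/cip1 with β-actin loading control; densitometric p21/β-actin ratio, mean ± SD of at least three independent experiments.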

[10] = target: T5, Peroxisome proliferator-activated receptor gamma (Homo sapiens) (UniProt P37231); experiment: Agonist activity at PPARgamma in human HT-29 cells assessed as upregulation of p21waf1/cip1 protein expression at 10 uM after 48 hrs by Western blot method; type: cell-based; outline: as §3
T5 sequence (whole entry): T3 sequence (P37231 whole entry)

[11] = target: T4, Peroxisome proliferator-activated receptor alpha (Homo sapiens); experiment: Agonist activity at PPARalpha in human HepG2 cells assessed as increase in CPT1 mRNA level at 1 uM after 24 hrs by RT-PCR method; type: cell-based; outline: as §1
[12] = target: T5, Peroxisome proliferator-activated receptor gamma (Homo sapiens); experiment: Agonist activity at PPARgamma in human HT-29 cells harboring APC mutant assessed as inhibition of Wnt/beta-catenin signaling pathway by measuring decrease in c-Myc level at 10 uM treated for 24 hrs by Western blot method; type: cell-based
Outline: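 RIPA lysates, 80 μg protein immunoblotted for c-Myc with β-actin loading control; c-Myc/β-actin densitometry, mean ± SD of at least three independent experiments.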

[13] = target: T4, Peroxisome proliferator-activated receptor alpha (Homo sapiens); experiment: Agonist activity at PPARalpha in human HepG2 cells assessed as increase in mitochondrial mass at 1 uM by CellLight Mitochondria-GFP staining based fluorescent microscopic method relative to control; type: cell-based
Outline: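 Serum-free HepG2 at 60% confluence transduced with Mitochondria-GFP BacMam 2.0 (50 particles/cell) and given 1 μM compound or 50 μM Wy-14,643 for 24 h. Imaged at 20x with GFP filters (ex 485/em 535 nm); separately, SDS/Tris pH 7.5 lysates read at ex 475, em 500-550 nm. Mean ± SD of three experiments, ANOVA/Bonferroni.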

[14] = target: T4, Peroxisome proliferator-activated receptor alpha (Homo sapiens); experiment: Agonist activity at PPARalpha in human HepG2 cells assessed as increase in CPT1 protein expression level at 1 uM after 48 hrs by Western blot method; type: cell-based; outline: as §2
[15] = test system: HT-29; experiment: Growth inhibition of human HT-29 cells assessed as cell vitality up to 10 uM up to 72 hrs by hemocytometry relative to control; type: functional; set-up: scale not given: the % may be the effect or the level left
Outline: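 Exponentially growing HT-29 colon adenocarcinoma cells (D-MEM, 10% FBS, 37 °C, 5% CO2) exposed to vehicle (DMSO, final <0.1%) or 1, 5 and 10 μM compound in 10% FBS medium for 24, 48 and 72 hs; cells washed, trypsinized and counted by Bürker hemocytometer, three counts per well. Viability relative to vehicle; mean ± SD of three independent experiments in duplicate.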

[16] = target: T2, Peroxisome proliferator-activated receptor alpha; experiment: Binding affinity to PPARalpha (unknown origin) assessed as kinetic dissociation constant by SPR assay
[17] = target: T3, Peroxisome proliferator-activated receptor gamma; experiment: Binding affinity to PPARgamma (unknown origin) assessed as kinetic dissociation constant by SPR assay
[18] = target: T6, Peroxisome proliferator-activated receptor delta (Homo sapiens, UniProt Q03181); experiment: Transactivation of GAL4-fused human PPARdelta LBD expressed in human HepG2 cells after 20 hrs by luciferase reporter gene assay; type: cell-based
T6 sequence (Q03181 whole entry): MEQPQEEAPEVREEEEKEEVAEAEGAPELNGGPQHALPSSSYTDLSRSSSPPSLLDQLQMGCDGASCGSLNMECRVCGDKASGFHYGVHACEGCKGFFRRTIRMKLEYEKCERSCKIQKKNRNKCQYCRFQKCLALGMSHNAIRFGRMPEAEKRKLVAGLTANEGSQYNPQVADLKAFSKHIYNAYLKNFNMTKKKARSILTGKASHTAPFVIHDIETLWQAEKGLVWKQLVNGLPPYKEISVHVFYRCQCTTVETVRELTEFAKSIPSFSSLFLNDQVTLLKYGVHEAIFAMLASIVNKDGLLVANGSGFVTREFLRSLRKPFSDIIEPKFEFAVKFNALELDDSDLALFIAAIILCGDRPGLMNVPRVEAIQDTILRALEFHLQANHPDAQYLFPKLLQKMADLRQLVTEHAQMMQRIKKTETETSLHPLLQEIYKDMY
Outline: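 HepG2 cells seeded 10⁵/well, transfected after 24 h by calcium phosphate with GAL4-PPARδ-LBD (30 ng), pGAL5TKpGL3 luciferase reporter (100 ng) and pCMVβgal (250 ng); 4 h later treated 20 h in triplicate with ligands up to 2 μM. Luciferase in cell extracts normalised to β-galactosidase (ONPG); efficacy as % of maximal fold induction of reference agonist L-165,041; experiments repeated at least twice.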

[19] = target: T6, Peroxisome proliferator-activated receptor delta; experiment: Binding affinity to PPARdelta (unknown origin) assessed as thermodynamic dissociation constant by SPR assay; conditions: read-out: Kd
[20] = target: T3, Peroxisome proliferator-activated receptor gamma; experiment: Binding affinity to PPARgamma (unknown origin) assessed as thermodynamic dissociation constant by SPR assay
[21] = target: T6, Peroxisome proliferator-activated receptor delta; experiment: Binding affinity to PPARdelta (unknown origin) assessed as kinetic dissociation constant by SPR assay
[22] = target: T2, Peroxisome proliferator-activated receptor alpha; experiment: Binding affinity to PPARalpha (unknown origin) assessed as thermodynamic dissociation constant by SPR assay

CC(Oc1ccc(Cc2ccc(OCc3coc(-c4ccccc4)n3)cc2)cc1)C(=O)O (configuration not stated)
Activity [1]: inactive | Activity [2]: Toxic | EC50 [3]: 39 nM | EC50 [4]: 290 nM

Cc1oc(-c2ccccc2)nc1COc1ccc(Cc2ccc(OC(C)C(=O)O)cc2)cc1 (configuration not stated)
Activity [1]: inactive | Activity [5]: Active | Activity [6]: Active | Activity [7]: Active | Activity [2]: Toxic | Activity [8]: Active | EC50 [3]: 100 nM | Activity [9]: Non-Toxic | Activity [10]: Active | Activity [11]: Active | Activity [12]: Active | Activity [13]: 30% | Activity [14]: Active | EC50 [4]: 290 nM | Activity [15]: 70%

CCC(CC)(c1ccc(OCc2nc(-c3ccccc3)oc2C)cc1)c1ccc(OC(C)C(=O)O)cc1 (configuration not stated)
Activity [1]: inactive | Activity [2]: Toxic

CCCc1c(OCCCOc2ccc(OCC(=O)O)cc2)ccc(C(C)=O)c1O
Kd [16]: Not Active | Kd [17]: Not Active | EC50 [18]: 20 nM | Kd [19]: 76.4 nM | Kd [20]: Not Active | Kd [21]: 0.43 s⁻¹ | Kd [22]: Not Active

CCC(CC)(c1ccc(OCc2coc(-c3ccccc3)n2)cc1)c1ccc(OC(C)C(=O)O)cc1 (configuration not stated)
Activity [1]: inactive | Activity [2]: Toxic

CCC(CC)(c1ccc(OCc2coc(-c3c(Cl)cccc3Cl)n2)cc1)c1ccc(OC(C)C(=O)O)cc1 (configuration not stated)
Activity [1]: inactive | Activity [2]: Toxic

CN(CCOc1ccc(CC2SC(=O)NC2=O)cc1)c1ccccn1 (configuration not stated) [ROSIGLITAZONE]
Kd [16]: Not Active | Activity [15]: 65% | Kd [22]: Not Active

CCC(CC)(c1ccc(OCc2nc(-c3c(Cl)cccc3Cl)oc2C)cc1)c1ccc(OC(C)C(=O)O)cc1 (configuration not stated)
Activity [1]: inactive | Activity [2]: Toxic

Reference: ChEMBL document CHEMBL4007396, “New diphenylmethane derivatives as peroxisome proliferator-activated receptor alpha/gamma dual agonists endowed with anti-proliferative effects and mitochondrial activity” (Eur J Med Chem, 2017)
